Shown are actives, neighbours in structure and some others; about 2.3% of the full set was active somewhere.
HGIII-sPLA2 inh – Inhibits HGIII-sPLA2 liposome hydrolysis, primary screen; Q9NZ20; QFRET BODIPY PC-A2 liposome hydrolysis, fluorescence; inhibition, % at 12.2 µM; 370,000 tested, 0.56% active;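 active = inhibition above mean plus 3 SD of compounds lying within the high and low control bounds, cut at about 19% in these data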;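 also: 0% = median of test compound wells and 100% = no enzyme DMSO wells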
Target sequence (Q9NZ20 whole entry, looked up): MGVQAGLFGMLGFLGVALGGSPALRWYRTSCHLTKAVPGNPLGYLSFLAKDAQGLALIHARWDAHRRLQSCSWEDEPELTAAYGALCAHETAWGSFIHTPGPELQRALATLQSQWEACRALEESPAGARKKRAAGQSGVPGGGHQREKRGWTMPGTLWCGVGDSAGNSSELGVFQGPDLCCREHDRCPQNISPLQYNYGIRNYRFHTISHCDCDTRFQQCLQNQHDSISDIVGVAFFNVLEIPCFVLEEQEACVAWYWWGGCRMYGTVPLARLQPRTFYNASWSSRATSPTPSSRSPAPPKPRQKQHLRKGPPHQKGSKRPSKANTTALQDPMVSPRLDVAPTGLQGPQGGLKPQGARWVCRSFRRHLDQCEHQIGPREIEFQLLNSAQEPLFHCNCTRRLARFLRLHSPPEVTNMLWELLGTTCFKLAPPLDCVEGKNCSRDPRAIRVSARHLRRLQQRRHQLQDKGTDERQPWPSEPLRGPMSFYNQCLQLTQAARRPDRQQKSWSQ
ASAP1 GAP inh – inhibitors of human ASAP1 ArfGAP activity; inhibition, % at 16.5 µM; AID 624377; ASAP1-stimulated ARF1 GTP hydrolysis, GDP FP detection; 360,000 tested, 0.19% active; in the data active = inhibition above about 25%;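 also: 0% = vehicle with enzyme and substrate and 100% = no enzyme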
Calb FLC – C. albicans growth modulation with fluconazole; C. albicans CaCi-2 + fluconazole, Alamar Blue growth, 48 h; growth inhibition, % (no concentration beside the values); 300,000 tested, 0.57% active; AID 1979;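 active = growth inhibition above about 58% in most replicates, limit read from the data, passing the limit was not always enough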;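 also: all wells also contain fluconazole at 8 µg/ml as a sub-toxic cotreatment; 0% = median of DMSO wells and 100% = median of geldanamycin control wells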
SKKanGAS inh – inhibitors of SKKanGAS S. pyogenes growth in kanamycin (SK-promoter or general growth effect) | 300,000 tested, 1.3% active | inhibition, % at 7.5 µM | BacTiter-Glo, 6 h;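 active = mean replicate score, as percent of positive control median, at least 50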;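 also: strain carries kanamycin resistance gene driven by streptokinase promoter and grows in 40 µg/ml kanamycin; loss of luminescence reflects streptokinase promoter inhibition or plain growth inhibition; 0% = median of DMSO wells and 100% = positive control at its reference dose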
ARFGAP1 inh – rat ARFGAP1 inhibition; Arfgap1-stimulated ARF1 GTP hydrolysis, GDP FP detection; Q62848; AID 651572; inhibition, % at 16.5 µM; 360,000 tested, 0.26% active;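 active = inhibition above a per-plate limit, mean inhibition of low control wells plus 3 SD, cut at about 25% in these data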;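 also: 0% = DMSO wells with enzyme and 100% = wells lacking Arfgap1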
Target sequence (Q62848 1-136 limits assumed): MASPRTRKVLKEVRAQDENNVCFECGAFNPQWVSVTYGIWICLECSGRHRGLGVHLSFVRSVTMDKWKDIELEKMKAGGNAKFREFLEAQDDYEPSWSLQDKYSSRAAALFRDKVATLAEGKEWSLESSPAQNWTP
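Assay system: purified rat His6-Arfgap1 residues 1-136 (GAP domain); Reagent: human Δ17 ARF1 bound to GTP; Dosing: 16.5 µM single point, 1.26% DMSO; Times: GTP hydrolysis reaction 2 h at 25 °C; Signal: FP, GDP Alexa 633 tracer displaced from anti-GDP antibody, 620/688 nm; Measure: % inhibition from polarization.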
hGIII sPLA2 conf – human GIII-sPLA2 inhibition, confirmation; AID 743280; 2,000 tested, 34% active; inhibition, % at 12.2 µM; shares compounds with HGIII-sPLA2 inh; recombinant hGIII-sPLA2, BODIPY PC-A2 QFRET fluorescence;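 active = mean inhibition across triplicates above the hit cutoff set in the earlier primary screen, cut at about 19% in these data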;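 also: 0% = enzyme with DMSO and 100% = DMSO wells lacking enzyme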
535nm interf – optically interferes with 535nm fluorescence in sPLA2 counter-screen | shares compounds with HGIII-sPLA2 inh | BODIPY FL product fluorescence interference, QFRET | inhibition, % at 12.2 µM | 2,000 tested, 8.5% active | AID 743282;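 active = average inhibition above the solvent-only control mean plus 3 SD, cut at about 6% in these data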;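 also: 0% = DMSO with substrate plus product and 100% = DMSO with substrate alone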
535nm interf DR – 535nm optical interference dose response, HGIII-sPLA2 counter-screen; shares compounds with HGIII-sPLA2 inh; BODIPY FL product fluorescence interference, cell-free; IC50, µM; 240 tested, under 10 active; AID 743455;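 active = IC50 at or below 10 µM; inactive = IC50 above 10 µM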
* marks the source's active call; other numbers are inactive results; . = no result shown.

SMILES | HGIII-sPLA2 inh | ASAP1 GAP inh | Calb FLC | SKKanGAS inh | ARFGAP1 inh | hGIII sPLA2 conf | 535nm interf | others
O=C(COC(=O)c1ccccc1)NC12CC3CC(CC(C3)C1)C2 | 4.3 | -4.6 | . | . | -3.6 | . | .
COc1ccc(S[C@]2(C(=O)N3CCN(c4ncccn4)CC3)CC(=O)N(C(=O)/C=C/c3ccccc3)[C@@H]2c2ccc(OC)cc2)cc1 | 9.6 | . | . | . | . | . | .
COc1cccc(N(C(=O)Cn2nnc(-c3cccs3)n2)C(C(=O)NC2CCCCC2)c2ccncc2)c1 (stereo unspecified) | 0.9 | 4.0 | -2.6 | -6.9 | 0.5 | . | .
Cc1ccc(C(=O)CC(C(=O)O)P(=O)(c2ccccc2)c2ccccc2)cc1 (stereo unspecified) | -2.0 | 4.9 | 17.9 | -5.1 | 11.2 | . | .
C/C(=N\NC(=S)NCC(C)(C)C)c1cc(F)cc(F)c1O | 33.1* | -3.8 | 1.5 | 90.2* | 18.4 | 42.7* | 0.3 | 535nm interf DR=>122
CC(C)C(=O)OCCCN1C(=O)CCC12CCC(c1ccccc1)CC2 (stereo unspecified) | -4.6 | . | . | . | . | . | .
S=c1[nH]nc(-c2ccco2)n1-c1cccc2ccccc12 | 21.4* | 19.6 | 8.2 | 3.1 | -10.4 | 24.5* | 3.2
CCCN1CCCc2ccccc21 | 11.3 | -1.5 | -21.2 | -3.0 | -0.1 | . | .
O=C1Nc2ccc(Br)cc2/C1=C/C(=O)c1ccc2c(c1)OCO2 | 25.6* | 2.7 | -10.5 | -0.8 | 3.1 | 42.2* | 14.4*
C[C@H]1CCCN1c1ccc2c(c1)O[C@@H]1CCN(C1)S2(=O)=O | 3.1 | . | . | . | . | . | .
COc1ccc(N2CCN(C(=S)NC(=O)c3cccs3)CC2)c([N+](=O)[O-])c1 | 26.3* | 2.9 | -3.3 | 51.7* | -6.9 | 27.5* | 2.2
Cc1ccc(-c2csc(N3CCN(c4cc5c(cc4Cl)nc(C(C)N)n5CCCO)CC3)n2)cc1 (stereo unspecified) | 22.8* | 11.6 | 0.4 | 4.0 | -0.3 | 19.7* | -2.9
O=C(Nc1cc2c(ccc3ccccc32)oc1=O)C1CCCCC1 | 23.1* | 11.4 | -4.4 | -4.4 | 6.5 | -3.0 | -4.4
COc1cc(NC(=O)c2ccccc2)c(C)cc1NC(=O)CSc1nnc(COc2ccccc2)n1Cc1ccco1 | -17.6 | . | . | . | . | . | .
Cc1cc(C)nc(SCc2cn3cc(Cl)ccc3n2)n1 | 20.7* | 0.6 | -4.5 | 12.1 | 5.1 | 3.0 | -9.3
N#CC(C(=O)NC1CCCCC1)c1nc2ccccc2nc1N1CCN(c2ccccc2F)CC1 (stereo unspecified) | 8.1 | 1.3 | . | . | -0.3 | . | .
CC(=O)c1ccc(-n2nnnc2SCC(=O)Nc2sc(C)c(C)c2C#N)cc1 | 19.3* | 17.7 | -6.8 | 20.7 | -4.8 | 3.8 | -10.7
FC(F)Sc1nc2ccccc2[nH]1 | 25.0* | 1.4 | -8.9 | -6.0 | 6.8 | 14.8 | -3.2
Cc1csc(NC(=S)NC(=O)c2ccccc2)n1 | 20.8* | 2.3 | -14.0 | 0.5 | 5.2 | 31.6* | 0.9 | 535nm interf DR=>122
CC(=O)c1ccc(OCc2cc(C(=O)N3CCC[C@H]3CO)no2)cc1 | 2.6 | 1.3 | -0.7 | 0.7 | 11.2 | . | .
CN1[C@H](Cc2ccccc2)COc2cc(N3CCCC3)ccc2S1(=O)=O | 15.0 | . | . | . | . | . | .
CCOc1ccc(NC(=O)c2ccc3c(c2)S(=O)(=O)N=C2CCCCCN23)cc1 | 19.3* | 8.6 | . | . | 11.2 | 0.1 | -3.6
CO[C@H]([C@H](C)/C=C/N(C)C=O)[C@@H](C)C(=O)CC[C@H](C)[C@H](O)[C@H](C)[C@H]1OC(=O)/C=C/C(C)=C/C[C@H](O)C[C@@H]2C=CC[C@@H](C[C@H](OC)[C@@H](CO)[C@@H](OC)C[C@@H](OC)[C@@H]1C)O2 | -10.1 | . | . | . | . | . | .
Cc1ccc(C)c(-n2c(-c3ccco3)n[nH]c2=S)c1 | 20.8* | -1.2 | 17.9 | -7.5 | 0.1 | 20.7* | 3.3
CCc1ccc2cccc3c2c1N=CN3C | 22.3* | 4.2 | 1.4 | 5.2 | -2.3 | 21.6* | 4.0
SMILES | HGIII-sPLA2 inh | ASAP1 GAP inh | Calb FLC | SKKanGAS inh | ARFGAP1 inh | hGIII sPLA2 conf | 535nm interf | others
COc1ccc(Cn2ccc3ccc(-c4ccc5ccn(Cc6ccccc6F)c5c4)cc32)cc1 | 19.8* | . | . | . | . | 12.7 | 4.6
COCCNc1nc(NCc2cnc(C)cn2)c2sccc2n1 | 21.7* | -5.3 | . | . | 7.3 | -2.1 | -6.7
Cc1cccc(NC(=S)N/N=C2/CCCCc3ccccc32)c1 | 16.2 | 13.6 | -3.9 | 37.7 | 2.4 | . | .
CCCCNC(=O)C1CCCN1C(=O)Nc1cc(Cl)cc(Cl)c1 (stereo unspecified) | 7.5 | . | . | . | . | . | .
COCCCNCCCCSc1ccc(Cl)cc1 | 21.6* | 0.0 | 3.7 | -0.2 | 17.9 | -7.9 | -26.7
COc1ccc(/C=N/NC(=O)c2ccc(C)cc2)cc1CN1CCN(c2ccc(F)cc2)CC1 | . | . | -2.1 | 6.9 | . | . | .
Cc1ccccc1C(=O)NNC(=S)NC(=O)c1cccs1 | 33.8* | -1.0 | 13.4 | 68.6* | -4.0 | 38.9* | -4.7 | 535nm interf DR=>122
CCCCN(C)c1nc(C)nc2c1nnn2Cc1ccccc1 | -4.1 | . | . | . | . | . | .
COc1ccc(CCc2cc(OC)c(OC)c(OC)c2)cc1 | -8.2 | 3.2 | . | . | -4.7 | . | .
CCOC(=O)C(Cc1ccccc1)P(=O)(OCC)OCC (stereo unspecified) | 5.5 | . | . | . | . | . | .
C/C(=N\Nc1ncc(Cl)cc1Cl)c1ccc2c(c1)OCO2 | 19.7* | 12.4 | -11.1 | -6.1 | 6.6 | 3.9 | -4.6
O=C(NC1CCCCN(Cc2cccc(C(F)(F)F)c2)C1=O)c1ccc(COc2ccccc2)cc1 (stereo unspecified) | -24.5 | . | . | . | . | . | .
CC1(C)Oc2ccc3ccc(=O)oc3c2C(/C=N/O)=C1Cl | 21.2* | 4.0 | 2.8 | -0.3 | 13.3 | 7.9 | -4.8
COc1ccc(N2CCN(C(=S)Nc3cc(C)ccc3C)CC2)cc1 | 21.1* | 7.5 | 10.5 | -5.2 | -0.1 | 14.7 | -6.1
Cc1ccc(/C=C2/SC(=O)N(CC(=O)N3CCOCC3)C2=O)s1 | 8.0 | -5.9 | 40.8 | 2.6 | 0.9 | . | .
N#CCCN1CCCc2cc(N=Nc3ccc(C(F)(F)F)cc3)ccc21 | 23.1* | 19.7 | 9.0 | 20.5 | 11.9 | 24.2* | 8.4*
CCN(CC)c1nc(C)nc2c1nnn2Cc1ccccc1 | 4.5 | . | . | . | . | . | .
O=[N+]([O-])c1cc(F)c2cccnc2c1O | 1.6 | 12.1 | 61.0 | 40.3 | 0.8 | . | .
COC(=O)C[C@H]1CC[C@H]2[C@H](COc3ccc(NC(=O)Cc4cccs4)cc3C(=O)N2C)O1 | 1.5 | . | . | . | . | . | .

Screening results (PubChem BioAssay)
